Results pooled from the literature.
Lines come from different studies, so protocols differ.
Organism: Escherichia coli
Effect on: microbial growth

For `CC(C)NCC(COc1cccc2ccccc12)OC(=O)C=Cc1ccc(O)c(O)c1` (stereo not drawn), the MIC was 64 µg/mL (broth dilution; ATCC25922).
The MIC of `CC(O)CSc1nnc(COc2ccc(Cl)cc2Br)n1-c1ccccc1` (stereo not drawn) is reported as 20500 µg/mL.
With `Cl.N[C@H]1CCN(c2cc(C(=O)NCC(=O)O)ccc2NC(=O)c2cc(Br)c(Br)[nH]2)C1` the MIC was over 32 µg/mL (broth dilution; ATCC25922).
The MIC of `CC1(C)S[C@@H]2[C@H](NC(=O)[C@H](N)c3ccccc3)C(=O)N2[C@H]1C(=O)O` is reported as 5 to 10 µM (24 h).
`CC(O)CSc1nnc(-c2cc3c(ccc4ccccc43)o2)n1-c1ccccc1` (stereo not drawn) gave an MIC of 16000 µg/mL.
The MIC of `Cc1nn(-c2ccccc2)c2c1C(c1ccc(N(C)C)cc1)N(C(=O)c1ccncc1)N2` (stereo not drawn) is reported as over 100 µg/mL (MTCC739; 24 h).
With `CC1(C)S[C@@H]2[C@H](NC(=O)[C@H](N)c3ccccc3)C(=O)N2[C@H]1C(=O)O` the MIC was 4 µg/mL (broth dilution; ATCC25922).
`Cc1nn(-c2ccccc2)c2c1C(c1ccc([N+](=O)[O-])cc1)N(C(=O)c1ccncc1)N2` (stereo not drawn) has an MIC of 32 µg/mL (MTCC739; 24 h).
The MIC of `Cc1[nH]c(C(=O)Nc2ccc(-c3n[nH]c(=O)o3)cc2N2CCC[C@H](N)C2)c(Cl)c1Cl.Cl` is reported as 16 µg/mL (broth dilution; ATCC25922).
`O=C(C=Cc1ccc(O)c(O)c1)OCc1ccccc1` gave an MIC of 8 µg/mL (broth dilution; ATCC25922).
The MIC of `NCC[C@H](O)C(=O)N[C@@H]1C[C@H](N)[C@@H](O[C@H]2O[C@H](CN)[C@@H](O)[C@H](O)[C@H]2O)[C@H](O)[C@H]1O[C@H]1O[C@H](CO)[C@@H](O)[C@H](N)[C@H]1O` is reported as at most 1 µg/mL (broth dilution).
With `Nc1ccccc1OC(=O)C=Cc1ccc(O)c(O)c1` the MIC was 8 µg/mL (broth dilution; ATCC25922).
`O=C(O)c1cn(C2CC2)c2cc(N3CCNCC3)c(F)cc2c1=O` has an MIC of 2 µM (K12; MG1655).
`Cc1[nH]c(C(=O)Nc2ccc(C(=O)NCC(=O)O)cc2N2CC[C@H](NC(=O)OC(C)(C)C)C2)c(Cl)c1Cl` gave an MIC of over 32 µg/mL (broth dilution; ATCC25922).
For `CCC(C)CCCC(=O)N[C@@H](CCN)C(=O)N[C@H](C(=O)N[C@@H](CCN)C(=O)N[C@H]1CCNC(=O)[C@H]([C@@H](C)O)NC(=O)[C@H](CCN)NC(=O)[C@H](CCN)NC(=O)[C@H](CC(C)C)NC(=O)[C@@H](CC(C)C)NC(=O)[C@H](CCN)NC1=O)[C@@H](C)O` (stereo partly drawn), the MIC was 0.25 µg/mL (broth dilution).
For `CN[C@@H]1[C@@H](O[C@H]2O[C@H](CO)[C@@H](N)[C@H](O)[C@H]2O)OC2C[C@@H](N)[C@@H](O[C@H]3[C@H](O)[C@@H](O)[C@H](N)C[C@@H]3N)OC2[C@@H]1O` (stereo partly drawn), the MIC was 2.5 to 5 µM (24 h).
`Cc1[nH]c(C(=O)Nc2ccc(C(=O)NCC(=O)O)cc2N2CC[C@H](N)C2)c(Cl)c1Cl.Cl` has an MIC of over 32 µg/mL (broth dilution; ATCC25922).
With `C[C@@H](O)[C@H]1C(=O)N2C(C(=O)O)=C(SCCNC=N)C[C@H]12` the MIC was at most 0.06 µg/mL (broth dilution).
For `Cc1[nH]c(C(=O)Nc2ccc(C(=O)NCC(=O)O)cc2N2CCNCC2)c(Cl)c1Cl.Cl`, the MIC was over 32 µg/mL (broth dilution; ATCC25922).
`CC(O)CSc1nnc(Cn2cnc3c2c(=O)n(C)c(=O)n3C)n1-c1ccccc1` (stereo not drawn) has an MIC of 15000 µg/mL.
`C[C@H]1[C@H](NC(=O)/C(=N\OC(C)(C)C(=O)O)c2csc(N)n2)C(=O)N1S(=O)(=O)O` gave an MIC of at most 0.06 µg/mL (broth dilution).
`Cc1nn(-c2ccccc2)c2c1C(c1ccco1)N(C(=O)c1ccncc1)N2` (stereo not drawn) gave an MIC of 64 µg/mL (MTCC739; 24 h).
The MIC of `CC(C)(O/N=C(\C(=O)N[C@@H]1C(=O)N2C(C(=O)[O-])=C(C[n+]3ccccc3)CS[C@H]12)c1csc(N)n1)C(=O)O` is reported as under 0.5 µg/mL (broth dilution; ATCC25922; 20 h).
`Cc1nn(-c2ccccc2)c2c1C(c1cncs1)N(C(=O)c1ccncc1)N2` (stereo not drawn) has an MIC of 64 µg/mL (MTCC739; 24 h).
`Cc1[nH]c(C(=O)Nc2ccc(C(=O)NCC(=O)O)cc2N2CCN(C(=O)OC(C)(C)C)CC2)c(Cl)c1Cl` gave an MIC of over 32 µg/mL (broth dilution; ATCC25922).
The MIC of `CC1CCC(C(C)C)C(OC(=O)C=Cc2ccc(O)c(O)c2)C1` (stereo not drawn) is reported as 2 µg/mL (broth dilution; ATCC25922).
With `CO/N=C(\C(=O)N[C@@H]1C(=O)N2C(C(=O)[O-])=C(C[N+]3(C)CCCC3)CS[C@H]12)c1csc(N)n1` the MIC was at most 0.06 µg/mL (broth dilution).
`CC(C)(C)OC(=O)N[C@@H]1CCN(c2cc(C(=O)NCC(=O)O)ccc2NC(=O)c2cc(Br)c(Br)[nH]2)C1` has an MIC of over 32 µg/mL (broth dilution; ATCC25922).
For `C[C@@H](O)[C@H]1C(=O)N2C(C(=O)O)=C(S[C@@H]3CN[C@H](C(=O)Nc4cccc(C(=O)O)c4)C3)[C@H](C)[C@H]12`, the MIC was at most 0.125 µg/mL (broth dilution).
`Cl.O=C(O)CNC(=O)c1ccc(NC(=O)c2cc(Br)c(Br)[nH]2)c(N2CCNCC2)c1` gave an MIC of over 32 µg/mL (broth dilution; ATCC25922).
